An excerpt weighted towards active compounds, which were near 2.3% of everything screened.
Rpn11 block – Rpn11 (PSMD14) deubiquitinase inhibitors, primary screen, biochemical, fluorescence polarization, uHTS | human 26S proteasome, Ub4-pepOG fluorescence polarization; 20S core pre-blocked with epoxomicin | 26S proteasome non-ATPase regulatory subunit 14 (Homo sapiens), O00487 | actives 0.59% (n = 360,000) | inhibition, % at 20 µM;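 active means inhibition at 20 µM, scaled to each plate's controls, above about 33%, limit read from the data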
SUMO1-SIM PPI – modulators of SUMO1 protein-protein interactions, primary screen, biochemical, uHTS; Small ubiquitin-related modifier 1 (Homo sapiens), P63165; SUMO1 binding to a labelled peptide, TR-FRET, 1 h; inhibition, % at 20 µM; actives 0.33% (n = 360,000); AID 602429, 2012; in the data active means inhibition above about 37%
Target sequence (P63165 whole entry, looked up): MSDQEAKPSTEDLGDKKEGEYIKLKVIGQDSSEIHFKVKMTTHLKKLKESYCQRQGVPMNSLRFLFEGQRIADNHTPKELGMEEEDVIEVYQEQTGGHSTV
LMPTP inh – LMPTP phosphatase inhibitors, primary screen, biochemical, fluorescence intensity, uHTS; actives 0.22% (n = 360,000); AID 651560, 2012; inhibition, % at 20 µM; recombinant LMPTP-A, OMFP fluorogenic substrate;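 active means compounds that cut the enzyme signal by at least half of the control window in the single-dose screen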;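 further: plate controls were DMSO wells with enzyme plus substrate for no effect and substrate without enzyme for full effect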
Target sequence (P24666 whole entry, looked up): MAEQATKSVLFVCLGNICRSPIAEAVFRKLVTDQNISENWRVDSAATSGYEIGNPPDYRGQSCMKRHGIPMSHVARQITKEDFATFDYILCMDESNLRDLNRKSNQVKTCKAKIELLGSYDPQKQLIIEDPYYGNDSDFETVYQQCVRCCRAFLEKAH
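Test system: LMPTP-A phosphatase enzyme; input: 0.625 nM LMPTP-A final; reagent: OMFP substrate, 400 µM final; compound dosing: 20 µM single dose, 3% DMSO; incubation: 50 min dark incubation at room temperature; measured by: endpoint fluorescence intensity from OMFP dephosphorylation; measure: % inhibition relative to no-enzyme and uninhibited control wells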
STEP inh – STEP phosphatase inhibitors, primary screen, biochemical, fluorescence intensity, uHTS. Tyrosine-protein phosphatase non-receptor type 5 (Homo sapiens), P54829. recombinant STEP, OMFP fluorogenic substrate. inhibition, % at 20 µM. actives 0.25% (n = 360,000);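 active means inhibition at 20 µM, scaled per plate between control wells, above about 37%, limit read from the data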;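 further: 0% = DMSO with enzyme and substrate and 100% = substrate only without enzyme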
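System: STEP (striatal-enriched tyrosine phosphatase) enzyme, cell-free; medium: Bis-Tris pH 6.0 buffer with DTT, detergent; dosing: 20 µM, 1% DMSO; times: reaction 20 min, ambient temperature; detection: fluorescence, 480/540 nm; read-out basis: normalized % inhibition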
Scp-1 inhibitor – Scp-1 phosphatase inhibitors, primary screen, biochemical, colorimetric, uHTS | Carboxy-terminal domain RNA polymerase II polypeptide A small phosphatase 1 (Homo … | Recombinant Scp1, phosphopeptide, malachite green phosphate absorbance | inhibition, % at 20 µM | actives 0.88% (n = 340,000) | AID 493091, 2011;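 active means inhibition above about 50% at 20 µM, limit read from the data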;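 further: plate controls were DMSO wells with enzyme for no effect and wells lacking enzyme for full effect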
Target sequence (Q9GZU7 76-261 limits assumed): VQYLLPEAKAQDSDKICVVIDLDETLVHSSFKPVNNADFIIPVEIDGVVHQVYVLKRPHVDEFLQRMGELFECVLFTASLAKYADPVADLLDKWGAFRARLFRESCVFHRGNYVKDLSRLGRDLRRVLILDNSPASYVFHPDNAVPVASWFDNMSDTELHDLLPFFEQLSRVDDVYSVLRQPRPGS
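Incubation: 45 min enzyme reaction at room temperature / System: truncated SCP-1 phosphatase (76-261aa) / Reagent: Phospho 17-mer peptide substrate / Buffer or medium: Acidic Tris acetate buffer with magnesium and detergent / Signal: absorbance at 630 nm / Doses: one concentration, 20 µM, with 1.0% DMSO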
DNMT1 inh – human DNMT1 methyltransferase inhibitors, primary screen, biochemical, molecular beacon, fluorescence, HinP1I cleavage, uHTS; actives 0.83% (n = 360,000); inhibition (reported as % activation of signal), % at 10 µM; DNA (cytosine-5)-methyltransferase 1 (Homo sapiens), P26358; in the data active means inhibition above about 50%
Scp-1 conf – Scp-1 phosphatase inhibitors, retest, confirmation, biochemical, colorimetric, single concentration | shares compounds with Scp-1 inhibitor | recombinant SCP-1 catalytic domain, phosphate release, malachite green absorbance | inhibition, % at 20 µM | actives 61% (n = 2,500);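 active means inhibition of at least 30% at 20 µM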;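 further: plate controls were DMSO with enzyme for no effect and buffer wells lacking enzyme for full effect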
MG interference – colorimetric readout interference by compounds, confirmation, artefact control for Scp-1 inhibitor project, biochemical, single concentration | shares compounds with Scp-1 inhibitor | apparent inhibition (interference), % at 20 µM | AID 540313, 2011 | 2,500 tested, under 10 active | Colorimetric interference counterscreen, malachite green absorbance 630 nm;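 active means inhibition of at least 30% at 20 µM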;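 further: compounds added after enzyme reaction finished so only phosphate colour detection is probed; plate controls were DMSO wells with completed Scp-1 reaction for no effect and substrate wells lacking enzyme for full effect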
Scp-1 Tm shift – Scp-1 binding by thermal shift, confirmation, orthogonal assay for Scp-1 inhibitor project, biophysical, differential scanning fluorimetry; AID 540329, 2011; shares compounds with Scp-1 inhibitor; actives 25% (n = 1,500); thermal shift relative to vanadate control, % at 40 µM; Recombinant SCP1, Sypro Orange thermal shift Tm;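 active means substances whose mean melting-temperature shift, as a percentage of the reference inhibitor's shift, reaches about 5.3%, limit read from the data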;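 further: 0% = Tm of DMSO wells and 100% = Tm with sodium orthovanadate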
DNMT1 confirm – DNMT1 methyltransferase inhibitor retest, confirmation, biochemical, molecular beacon, fluorescence, single concentration | inhibition, % at 10 µM | DNMT1 molecular beacon HinP1I cleavage | actives 8% (n = 2,300) | shares compounds with DNMT1 inh;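 active means average inhibition of at least 30% in the single-concentration confirmation test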
DNMT1 interf – shows spectral interference in the DNMT1 beacon assay. activation (fluorescence interference), % at 10 µM. AID 602387. shares compounds with DNMT1 inh. DNMT1 molecular beacon spectral interference counterscreen, fluorescence 485/520. actives 1% (n = 2,300);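 active means activation of at least 30% at 10 µM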;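 further: DNMT1 catalytic domain with a HinP1I cleavage step and a FAM/dabcyl DNA beacon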
Rpn11 confirm – Rpn11 (PSMD14) deubiquitinase inhibitors, confirmation, biochemical, fluorescence polarization, single concentration; shares compounds with Rpn11 block; purified human 26S proteasome, Ub4-pepOG fluorescence polarization; proteasome pretreated with epoxomicin; inhibition, % at 20 µM; actives 29% (n = 1,900)
MMP-2 counter – MMP-2 enzyme inhibition, confirmation, counter-screen for RPN11 inhibitor project, biochemical, fluorescence, single concentration | shares compounds with Rpn11 block | recombinant MMP-2, FRET peptide cleavage fluorescence | inhibition, % at 20 µM | actives 4% (n = 1,900);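 further: human MMP-2 activated beforehand with APMA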
Thrombin FP – bovine thrombin protease inhibition, confirmation, counter-screen for Rpn11 inhibitor project, biochemical, fluorescence polarization, single concentration. AID 602333, 2012. actives 13% (n = 1,900). inhibition, % at 20 µM. shares compounds with Rpn11 block. bovine thrombin cleavage of Ub4-pepOG;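 active means mean inhibition at least 40% at 20 µM, or signal 3 deviations below plate average, so some actives read negative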;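 further: plate controls were thrombin with DMSO for no effect and buffer wells lacking thrombin for full effect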
STEP conf – STEP phosphatase inhibitor hit confirmation, biochemical, fluorescence intensity, single concentration; shares compounds with STEP inh; recombinant STEP, OMFP fluorogenic substrate; inhibition, % at 20 µM; actives 32% (n = 520); AID 623866, 2012; call rule not given here;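 further: 0% = enzyme with substrate plus DMSO and 100% = substrate without enzyme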
Starred values were filed as active, the others as inactive; nt = no result given. Unless noted, no stated cut-off is given here; in the data, active means inhibition above about 40%; inactive means the rest.

SMILES | Rpn11 block | SUMO1-SIM PPI | LMPTP inh | STEP inh | Scp-1 inhibitor | DNMT1 inh | Scp-1 conf | MG interference | Scp-1 Tm shift | DNMT1 confirm | DNMT1 interf | STEP conf | others
CCn1c(=S)sc2c(=O)n(CC(=O)Nc3ccccc3C(F)(F)F)c(C)nc21 | 35 | 8 | 67* | 87* | 68* | 28 | 26 | -17 | nt | nt | nt | 8
O=C(N/N=C/c1cccc([N+](=O)[O-])c1)c1cc2ccccc2o1 | 37 | -4 | 38 | 63* | 51* | 94* | 30 | -11 | nt | 1 | 0 | -5
N#C/C(=C\c1ccc(OC(=O)c2ccc(Cl)s2)cc1)c1nc2ccccc2[nH]1 | 49* | 4 | 46 | 71* | 99* | 83* | 74* | -10 | -3 | 7 | -5 | 25* | Rpn11 confirm=-12;MMP-2 counter=0;Thrombin FP=-33
CCOc1ccc(N=C2NC(=O)S/C2=C\c2ccc(Cl)cc2)cc1 | 5 | -4 | 47 | 51* | 112* | 84* | 41* | -10 | -2 | 0 | -6 | 33
O=C(CC[C@H]1O[C@@H](n2ccc(=O)[nH]c2=O)[C@H](O)[C@@H]1O)NCCCc1ccccc1 | -3 | -1 | 0 | -1 | nt | 0 | nt | nt | nt | nt | nt | nt
O=C(CNS(=O)(=O)c1ccc(F)cc1)N1CCCC1 | -3 | 2 | 0 | -2 | -3 | -5 | nt | nt | nt | nt | nt | nt
